Experimental data reported in ChEMBL document CHEMBL3120104, “Discovery of the first C-nucleoside HCV polymerase inhibitor (GS-6620) with demonstrated antiviral response in HCV infected patients” (J Med Chem, 2014).
Values after ≈ are worked out from the molar mass of the structure shown.

How the values were obtained:
[1] = Permeability across basolateral to apical side in human Caco2 cells at 10 uM after 1 to 2 hrs by LC/MS/MS analysis; type: ADME, cell-based; conditions: Caco-2, read-out: permeability
Outline: (§1)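 Caco-2 monolayers were grown at least 21 days, and membrane integrity was checked by TEER after buffer equilibration. Test compound was dosed at 10 μM on the apical or basolateral side, in duplicate wells. Receiver samples at 1 and 2 h were precipitated with acetonitrile plus internal standard and run by LC/MS/MS.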

[2] = AUC (0 to infinity) in jagular vein cannulated beagle dog at 0.5 mg/kg, iv by LC/MS/MS analysis; type: ADME, organism-based, Canis lupus familiaris; parameters: time infinity, dose 0.5 mg/kg, route intravenous; conditions: plasma
Outline: (§2)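 Naive male beagle dogs got a single intravenous infusion of 0.5 mg/kg in EtOH/PEG 400/water 5/20/75, adjusted to pH 4 with HCl. EDTA-K3 blood was collected over 24 h and plasma isolated. Plasma was precipitated with acetonitrile to a final 60%, filtered, dried, reconstituted in 20% acetonitrile and analysed.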

[3] = Cytotoxicity against human HuH7 cells after 3 days by fluorescence assay; type: cell-based; conditions: Huh-7 cells
Outline: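 Huh-7 HCV replicon cells were seeded at 2000 cells/well in medium without Geneticin. Compounds were added as ten-point 1:3 DMSO dilutions in quadruplicate (final DMSO 0.44%), with […] as the 100% cytotoxicity control. After 3 days at 37 °C, cells were washed and given 400 nM calcein AM for 30 min at RT, and fluorescence read at ex 490/em 520 nm. Signal was normalized to DMSO and puromycin wells, and CC50 taken from a four-parameter Hill fit.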

[4] = Aqueous solubility of the compound in phosphate buffer at pH 7 by reverse-phase UPLC-UV method; type: physicochemical
Outline: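 Excess solid was suspended in pH 7 phosphate buffer at ambient temperature, sonicated, then stirred for at least 2 h. After centrifugation, the supernatant was quantified by reverse-phase UPLC-UV.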

[5] = Oral bioavailability in golden syrian hamster at 5 mg/kg; type: ADME, organism-based, Mesocricetus auratus; conditions: in vivo
[6] = Metabolic stability in human liver S9 fraction assessed as extraction at 2 uM after 90 mins by LC/MS/MS analysis; type: ADME, subcellular; conditions: read-out: Stability
Outline: (§3)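 Compound at 2 μM was incubated with human intestinal or hepatic S9 fraction plus NADPH and UDPGA for 90 min at 37 °C. Time-point samples were quenched in aqueous acetonitrile/methanol with internal standard and analysed by LC/MS/MS. Half-life came from an exponential first-order fit, and hepatic extraction was predicted from half-life using the well-stirred model.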

Syrian golden hamster [7] = experiment: Cmax in golden syrian hamster assessed as liver triphosphate level at 5 mg/kg, po by LC/MS/MS analysis; type: ADME, organism-based, Mesocricetus auratus; parameters: dose 5 mg/kg, route oral; conditions: in vivo
Outline: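 Groups of 12 Golden Syrian hamsters were dosed orally at 5 mg-equiv/kg. Vehicle was EtOH/PEG400/water buffered with 50 mM pH 4 citrate at 2.5 mg-equiv/mL. Liver was homogenized in four volumes of ice-cold 0.1% KOH/67 mM EDTA in 70% MeOH containing 0.25 μM Cl-ATP, then centrifuged, dried and reconstituted in 1 mM ammonium phosphate pH 7.0. Triphosphate was measured by LC/MS/MS, with endogenous ATP checked for sample stability.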

[8] = Permeability across apical to basolateral side in human Caco2 cells at 10 uM after 1 to 2 hrs by LC/MS/MS analysis; type: ADME, cell-based; conditions: Caco-2, read-out: permeability; outline: as §1
Hepatitis C virus [9] = experiment: Antiviral activity against HCV genotype 1b infected in human HuH7 cells assessed as inhibition of viral replication after 3 days by luminescence assay; type: functional, organism-based, Hepacivirus hominis; conditions: Huh-7, 72 h
Outline: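 Multiplex replicon assay carrying a renilla luciferase reporter, with stable GT1b, 1a and 2a replicons and chimeric 2b, 3a, 4a, 5a and 6a replicons. 2000 replicon cells/well in medium without Geneticin. Ten-step 1:3 serial dilutions, four replicates, 0.44% DMSO final. Incubated 3 days at 37 °C, 5% CO₂. Luminescence normalised to DMSO wells and to protease-inhibitor (ITMN-191) wells. EC50 from a four-parameter Hill fit.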

Syrian golden hamster [10] = experiment: Cmax in golden syrian hamster assessed as liver triphosphate level at 1 mg/kg, iv by LC/MS/MS analysis; type: ADME, organism-based, Mesocricetus auratus; parameters: dose 1 mg/kg, route intravenous; conditions: in vivo
Outline: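 Golden Syrian hamsters in groups of 12, dosed iv at 1 mg-equiv/kg in EtOH/PEG400/water adjusted to pH 4 with HCl (0.5 mg-equiv/mL). Liver homogenised in ice-cold 70% MeOH with 0.1% KOH, 67 mM EDTA and 0.25 μM Cl-ATP internal standard, then centrifuged, dried and reconstituted. Triphosphate measured by LC/MS/MS; endogenous ATP checked for sample stability.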

[11] = Lipophilicity, log D of the compound by HPLC/UV method; type: physicochemical
Outline: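 A 10 mM DMSO stock was diluted 1:100 into 1:1 acetonitrile/water, shaken 30 min, and analysed by HPLC/UV on a C18 column with 20 mM ammonium acetate/acetonitrile mobile phase.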

[12] = Half life in human intestinal S9 fraction at 2 uM by LC/MS/MS analysis; type: ADME, Intestine; outline: as §3
[13] = AUC (0 to infinity) in portal vein cannulated beagle dog at 0.5 mg/kg, iv by LC/MS/MS analysis; type: ADME, organism-based, Canis lupus familiaris; parameters: time infinity, dose 0.5 mg/kg, route intravenous; conditions: plasma; outline: as §2
[14] = Oral absorption in beagle dog at 5 mg/kg, po by LC/MS/MS analysis; type: ADME, organism-based, Canis lupus familiaris; parameters: dose 5 mg/kg, route oral; conditions: in vivo
Outline: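 Naive male beagle dogs were dosed once, orally at 5 mg/kg in EtOH/PEG 400/50 mM citrate buffer pH 4 (5/40/55), or intravenously at 0.5 mg/kg for reference. Plasma was sampled over 24 h and processed by acetonitrile precipitation. Bioavailability %F = AUC_po × Dose_iv / (AUC_iv × Dose_po).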

[15] = Metabolic stability in serum (unknown origin); type: ADME
Hepatitis C virus [16] = experiment: Selectivity ratio of EC50 for HCV harboring NS5B RNA dependent RNA polymerase S282T mutant to EC50 for wild-type HCV; type: functional, Hepacivirus hominis

SMILES	Papp B→A at 10 µM [1] [×10⁻⁶ cm/s]	AUC(0-inf) [2] [µM·h]	CC50 at 72 h [3] [nM]	solubility [4] [µg/mL]	bioavailability [5] [%]	hepatic extraction ratio at 1.5 h, 2 µM [6]	Cmax (Syrian golden hamster [7]) [nM]	Papp A→B at 10 µM [8] [×10⁻⁶ cm/s]	EC50 (Hepatitis C virus [9]) [nM]	Cmax (Syrian golden hamster [10]) [nM]	logD [11]	half-life at 2 µM [12] [h]	AUC(0-inf) [13] [µM·h]	Fa [14] [%]	Stability [15]	Ratio EC50 (Hepatitis C virus [16])
CCC(CC)COC(=O)[C@H](C)NP(=O)(OC[C@H]1O[C@@](C#N)(c2ccc3c(N)ncnn23)[C@](C)(O)[C@@H]1O)Oc1ccccc1 (stereo partly drawn)	7.2	0.02	35000	1.8 (≈ 2.92 µM)	5.4	0.97	2260	0.36	440	8330	2.7	1.23	0.21	7.9	–	–
COC(=O)[C@H](C)NP(=O)(OC[C@H]1O[C@@](C#N)(c2ccc3c(N)ncnn23)[C@](C)(O)[C@@H]1O)Oc1ccccc1 (stereo partly drawn)	4.64	–	> 89000	–	0.9	0.9	290	0.41	1370	6350	1.3	3.17	–	–	–	–
C[C@H](NP(=O)(OC[C@H]1O[C@@](C#N)(c2ccc3c(N)ncnn23)[C@](C)(O)[C@@H]1O)Oc1ccccc1)C(=O)OCc1ccccc1 (stereo partly drawn)	25.3	–	63000	0.05 (≈ 0.0803 µM)	–	0.93	860	3.35	330	–	2.2	2.15	–	–	–	–
C[C@H](NP(=O)(OC[C@H]1O[C@@](C#N)(c2ccc3c(N)ncnn23)[C@](C)(O)[C@@H]1O)Oc1ccccc1)C(=O)OC(C)(C)C (stereo partly drawn)	31.1	–	> 89000	380 (≈ 646 µM)	–	0.84	–	0.67	> 89000	–	2.2	> 10.2	–	–	–	–
C[C@H](NP(=O)(OC[C@H]1O[C@@](C#N)(c2ccc3c(N)ncnn23)[C@](C)(O)[C@@H]1O)Oc1ccccc1)C(=O)OCC(C)(C)C (stereo partly drawn)	29.1	0.09	85000	115 (≈ 191 µM)	5.6	0.94	1440	0.69	180	5180	2.3	1.42	0.25	13	–	–
C#C[C@@]1(c2ccc3c(N)ncnn23)O[C@H](CO)[C@@H](O)[C@@]1(C)O	–	–	–	–	–	–	–	–	> 89000	–	–	–	–	–	–	–
CC(C)OC(=O)[C@H](C)NP(=O)(OC[C@H]1O[C@@](C#N)(c2ccc3c(N)ncnn23)[C@]2(C)OC(=O)O[C@H]12)Oc1ccccc1 (stereo partly drawn)	–	–	> 89000	–	–	–	590	–	1410	1920	2.6	–	–	29	Stable	–
CC[C@@H](C)OC(=O)[C@H](C)NP(=O)(OC[C@H]1O[C@@](C#N)(c2ccc3c(N)ncnn23)[C@](C)(O)[C@@H]1O)Oc1ccccc1 (stereo partly drawn)	37.5	0.14	> 89000	151 (≈ 257 µM)	–	0.94	1870	0.75	980	–	1.9	7.68	0.46	8.1	Stable	–
CCOC(=O)[C@H](C)NP(=O)(OC[C@H]1O[C@@](C#N)(c2ccc3c(N)ncnn23)[C@](C)(O)[C@@H]1O)Oc1ccccc1 (stereo partly drawn)	2.98	–	> 89000	108 (≈ 193 µM)	2.5	0.89	570	0.17	1450	4480	1.6	1.15	–	–	–	–
C[C@@]1(O)[C@H](O)[C@@H](CO)O[C@H]1n1ccc2c(N)ncnc21 [BETA-2'-C-METHYL-7-DEAZA-ADENOSINE]	–	–	–	–	–	–	–	–	–	–	–	–	–	–	–	>95
